Drawing on ChEMBL document CHEMBL3526081 (Drug Metab Dispos, 2011), this text covers Drug metabolism and IC50 for three compounds.

SMILES strings stand for the structures. A value given as a limit tells only on which side of the number the result lay.

Data set [1] can be described thus: Drug level in cynomolgus monkey liver microsomes treated with 100 uM cinobufagin at 37 degC after 30 mins by UFLC-ESI-MS analysis in presence of NADPH-generating system. The conditions noted are these: 0.5 h. In kind it is ADME, Macaca fascicularis. Put shortly:
(§1)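 Liver microsomes (0.3 mg protein/ml) incubated with 100 µM substrate at 37°C for 30 min, in 100 mM potassium phosphate pH 7.4 with NADPH-generating system (1 mM NADP+, 10 mM glucose 6-phosphate, 1 unit/ml G6PDH, 4 mM MgCl2). Acetonitrile ≤1% final. Stopped with ice-cold acetonitrile and centrifuged. Metabolites identified by UFLC-ESI-MS and quantified by UFLC-DAD at 294 nm against authentic standard curves.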

Data set [2] concerns Liver microsome. The data set can be described thus: Drug level in beagle dog liver microsomes treated with 100 uM cinobufagin at 37 degC after 30 mins by UFLC-ESI-MS analysis in presence of NADPH-generating system. As to conditions: 0.5 h. In kind it is ADME, Canis lupus familiaris. Put shortly:
as §1

Another data set has as its target Cytochrome P450 2C19 (Homo sapiens, UniProt P33261). As to the kind of experiment: Drug level in human recombinant CYP2C19 expressed in insect cells coexpressing NADPH-P450 reductase measured per pmol of enzyme treated with 100 uM cinobufagin at 37 degC after 30 mins by UFLC-DAD-ESI-MS analysis. In kind it is ADME. The conditions noted are these: 0.5 h.
The next data set addresses Cytochrome P450 3A4 (Homo sapiens, UniProt P08684). The data set can be described thus: Drug level in human recombinant CYP3A4 expressed in insect cells coexpressing NADPH-P450 reductase measured per pmol of enzyme treated with 50 uM cinobufagin at 37 degC after 30 mins by UFLC-DAD-ESI-MS analysis. As to conditions: 0.5 h.
A short description of data set [3]: Drug level in Colony-bred Chinese Bama minipig liver microsomes treated with 100 uM cinobufagin at 37 degC after 30 mins by UFLC-ESI-MS analysis in presence of NADPH-generating system. The conditions noted are these: pig, 0.5 h. In kind it is ADME, Sus scrofa. Put shortly: as §1
In the next data set the target is Cytochrome P450 2D6 (Homo sapiens, UniProt P10635). The data set can be described thus: Drug level in human recombinant CYP2D6 expressed in insect cells coexpressing NADPH-P450 reductase measured per pmol of enzyme treated with 50 uM cinobufagin at 37 degC after 30 mins by UFLC-DAD-ESI-MS analysis. As to conditions: 0.5 h.
Chain of Cytochrome P450 2D6 (P10635 whole entry): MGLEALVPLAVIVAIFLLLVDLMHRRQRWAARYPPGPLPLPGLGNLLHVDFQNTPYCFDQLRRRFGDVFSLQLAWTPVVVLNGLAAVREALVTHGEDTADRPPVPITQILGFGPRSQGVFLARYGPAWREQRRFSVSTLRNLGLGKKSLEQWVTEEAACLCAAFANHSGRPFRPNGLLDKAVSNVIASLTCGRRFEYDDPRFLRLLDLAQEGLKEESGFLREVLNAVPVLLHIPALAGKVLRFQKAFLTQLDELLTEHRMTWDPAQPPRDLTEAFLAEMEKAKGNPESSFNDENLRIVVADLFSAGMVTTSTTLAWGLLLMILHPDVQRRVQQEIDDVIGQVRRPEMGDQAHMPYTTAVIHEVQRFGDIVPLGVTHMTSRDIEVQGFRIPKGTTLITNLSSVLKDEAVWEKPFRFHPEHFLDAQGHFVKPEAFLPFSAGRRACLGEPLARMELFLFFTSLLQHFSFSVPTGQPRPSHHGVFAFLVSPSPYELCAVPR
In data set [4] the test system is Liver microsome. As to the kind of experiment: Drug level in human liver microsomes treated with 100 uM cinobufagin at 37 degC after 30 mins by UFLC-ESI-MS analysis in presence of NADPH-generating system. Format: ADME. As to conditions: 0.5 h. Put shortly:
as §1

The next data set concerns the target T1, Cytochrome P450 2B6 (Homo sapiens, UniProt P20813).
T1 sequence (P20813 whole entry): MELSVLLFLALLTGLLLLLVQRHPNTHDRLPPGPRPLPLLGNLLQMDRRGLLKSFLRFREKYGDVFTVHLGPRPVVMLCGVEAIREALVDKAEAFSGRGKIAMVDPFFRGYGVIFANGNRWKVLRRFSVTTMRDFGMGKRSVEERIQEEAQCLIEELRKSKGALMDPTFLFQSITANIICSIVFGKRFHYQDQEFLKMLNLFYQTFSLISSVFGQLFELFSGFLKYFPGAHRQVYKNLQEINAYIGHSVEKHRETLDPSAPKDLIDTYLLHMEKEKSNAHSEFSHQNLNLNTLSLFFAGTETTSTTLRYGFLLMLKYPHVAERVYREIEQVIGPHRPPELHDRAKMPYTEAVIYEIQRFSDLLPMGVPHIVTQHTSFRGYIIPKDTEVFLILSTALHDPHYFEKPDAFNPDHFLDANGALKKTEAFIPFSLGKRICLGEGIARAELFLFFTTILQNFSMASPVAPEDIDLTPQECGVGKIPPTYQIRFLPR
The data set can be described thus: Drug level in human recombinant CYP2B6 expressed in insect cells coexpressing NADPH-P450 reductase measured per pmol of enzyme treated with 50 uM cinobufagin at 37 degC after 30 mins by UFLC-DAD-ESI-MS analysis. As to conditions: 0.5 h.

The target of another data set is Cytochrome P450 2E1 (Homo sapiens, UniProt P05181). As to the kind of experiment: Drug level in human recombinant CYP2E1 expressed in insect cells coexpressing NADPH-P450 reductase measured per pmol of enzyme treated with 50 uM cinobufagin at 37 degC after 30 mins by UFLC-DAD-ESI-MS analysis. As to conditions: 0.5 h.
Chain of Cytochrome P450 2E1 (P05181 whole entry): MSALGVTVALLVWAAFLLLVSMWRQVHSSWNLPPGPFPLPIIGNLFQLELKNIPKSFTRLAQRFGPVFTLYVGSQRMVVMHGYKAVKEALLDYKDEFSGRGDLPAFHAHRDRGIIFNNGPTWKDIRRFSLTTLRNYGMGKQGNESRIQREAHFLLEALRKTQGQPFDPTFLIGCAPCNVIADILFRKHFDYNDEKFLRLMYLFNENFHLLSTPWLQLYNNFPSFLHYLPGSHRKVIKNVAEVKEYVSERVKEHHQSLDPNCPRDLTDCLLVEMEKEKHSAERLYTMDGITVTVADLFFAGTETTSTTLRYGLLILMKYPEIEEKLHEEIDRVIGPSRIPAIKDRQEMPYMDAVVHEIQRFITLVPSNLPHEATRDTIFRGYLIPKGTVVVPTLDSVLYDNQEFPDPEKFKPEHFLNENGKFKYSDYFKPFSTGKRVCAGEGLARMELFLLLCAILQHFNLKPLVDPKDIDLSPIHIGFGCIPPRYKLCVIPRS
In the next data set the target is T2, Cytochrome P450 2C8 (Homo sapiens, UniProt P10632).
T2 sequence (P10632 whole entry): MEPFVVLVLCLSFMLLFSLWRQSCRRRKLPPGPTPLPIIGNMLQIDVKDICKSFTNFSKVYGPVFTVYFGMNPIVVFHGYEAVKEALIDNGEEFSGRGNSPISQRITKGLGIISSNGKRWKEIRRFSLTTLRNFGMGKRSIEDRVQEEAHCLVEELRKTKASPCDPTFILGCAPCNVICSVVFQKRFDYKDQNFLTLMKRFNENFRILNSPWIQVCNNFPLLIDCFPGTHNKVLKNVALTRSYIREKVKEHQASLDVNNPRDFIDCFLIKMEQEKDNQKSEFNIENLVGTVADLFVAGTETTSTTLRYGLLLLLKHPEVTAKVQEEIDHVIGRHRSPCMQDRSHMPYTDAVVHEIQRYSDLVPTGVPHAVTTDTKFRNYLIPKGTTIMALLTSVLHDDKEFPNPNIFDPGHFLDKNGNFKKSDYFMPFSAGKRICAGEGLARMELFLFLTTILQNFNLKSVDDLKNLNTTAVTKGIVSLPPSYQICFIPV
As to the kind of experiment: Drug level in human recombinant CYP2C8 expressed in insect cells coexpressing NADPH-P450 reductase measured per pmol of enzyme treated with 50 uM cinobufagin at 37 degC after 30 mins by UFLC-DAD-ESI-MS analysis. As to conditions: 0.5 h.

A further data set deals with Cytochrome P450 2C9 (Homo sapiens, UniProt P11712). As to the kind of experiment: Drug level in human recombinant CYP2C9 expressed in insect cells coexpressing NADPH-P450 reductase measured per pmol of enzyme treated with 50 uM cinobufagin at 37 degC after 30 mins by UFLC-DAD-ESI-MS analysis. As to conditions: 0.5 h.
Chain of Cytochrome P450 2C9 (P11712 whole entry): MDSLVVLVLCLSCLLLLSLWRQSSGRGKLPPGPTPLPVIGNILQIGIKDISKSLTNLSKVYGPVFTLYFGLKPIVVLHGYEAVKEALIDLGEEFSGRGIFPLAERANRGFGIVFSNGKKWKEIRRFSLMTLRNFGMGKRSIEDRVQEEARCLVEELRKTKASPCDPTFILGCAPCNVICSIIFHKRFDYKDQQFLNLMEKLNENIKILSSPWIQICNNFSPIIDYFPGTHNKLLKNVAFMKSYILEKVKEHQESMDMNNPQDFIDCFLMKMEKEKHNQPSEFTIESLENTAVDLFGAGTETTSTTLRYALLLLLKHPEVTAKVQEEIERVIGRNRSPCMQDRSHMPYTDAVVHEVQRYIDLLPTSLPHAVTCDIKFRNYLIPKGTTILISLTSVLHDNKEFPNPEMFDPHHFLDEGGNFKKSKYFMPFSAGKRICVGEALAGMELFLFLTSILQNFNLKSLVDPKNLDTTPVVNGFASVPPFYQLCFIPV
A short description of data set [5]: Cytotoxicity against human Bel7402 cells assessed as againsthibition of cell growth after 72 hrs. Format: cell-based. The conditions noted are these: Bel-7402, 72 h. Put shortly:
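Bel-7402 hepatoma cells grown in RPMI 1640 with 10% FBS and 1% penicillin/streptomycin, trypsinised, seeded and exposed to serial dilutions for 72 h at 37°C.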

Chain of Cytochrome P450 3A4 (P08684 whole entry): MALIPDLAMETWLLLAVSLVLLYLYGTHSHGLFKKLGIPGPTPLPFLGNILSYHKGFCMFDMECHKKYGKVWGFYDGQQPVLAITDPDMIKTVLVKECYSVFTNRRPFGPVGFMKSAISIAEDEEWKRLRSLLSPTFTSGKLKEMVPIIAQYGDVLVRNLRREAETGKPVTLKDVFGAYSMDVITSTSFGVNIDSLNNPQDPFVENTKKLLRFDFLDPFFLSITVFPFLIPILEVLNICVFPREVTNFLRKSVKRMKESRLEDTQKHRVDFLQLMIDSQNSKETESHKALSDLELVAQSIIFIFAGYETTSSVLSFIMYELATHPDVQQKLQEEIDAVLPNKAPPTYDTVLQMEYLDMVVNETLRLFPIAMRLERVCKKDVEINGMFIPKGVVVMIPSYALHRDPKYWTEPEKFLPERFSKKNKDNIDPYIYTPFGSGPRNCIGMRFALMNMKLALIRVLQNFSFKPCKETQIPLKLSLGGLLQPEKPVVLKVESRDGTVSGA
Chain of Cytochrome P450 2C19 (P33261 whole entry): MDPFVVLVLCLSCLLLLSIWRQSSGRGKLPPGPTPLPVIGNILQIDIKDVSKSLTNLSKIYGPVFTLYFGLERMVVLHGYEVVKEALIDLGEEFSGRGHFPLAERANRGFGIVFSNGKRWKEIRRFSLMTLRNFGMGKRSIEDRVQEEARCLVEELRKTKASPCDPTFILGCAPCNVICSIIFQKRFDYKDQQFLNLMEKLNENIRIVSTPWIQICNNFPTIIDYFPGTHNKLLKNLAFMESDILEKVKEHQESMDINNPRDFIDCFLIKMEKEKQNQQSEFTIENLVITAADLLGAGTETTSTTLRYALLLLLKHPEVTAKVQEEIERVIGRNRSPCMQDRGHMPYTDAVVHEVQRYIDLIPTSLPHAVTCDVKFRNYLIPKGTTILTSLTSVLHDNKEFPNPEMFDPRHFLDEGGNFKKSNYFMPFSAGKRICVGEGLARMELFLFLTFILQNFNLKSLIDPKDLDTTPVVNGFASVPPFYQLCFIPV

With `CC(=O)O[C@H]1[C@H]2O[C@]23[C@@H]2CC[C@@H]4C[C@@H](O)C[C@H](O)[C@]4(C)[C@H]2CC[C@]3(C)[C@H]1c1ccc(=O)oc1`, the Drug metabolism result in data set [1] is on record as “metabolite_detected”; in the data set on Liver microsome [2], “metabolite_detected”; on Cytochrome P450 2C19, less than 0.01 pmol/min; on Cytochrome P450 3A4, 14.01 pmol/min; in data set [3], “metabolite_detected”; on Cytochrome P450 2D6, less than 0.01 pmol/min. The Drug metabolism result was “metabolite_detected” with Liver microsome [4]; less than 0.01 pmol/min at Cytochrome P450 2B6; less than 0.01 pmol/min at Cytochrome P450 2E1; less than 0.01 pmol/min on Cytochrome P450 2C8; less than 0.01 pmol/min on Cytochrome P450 2C9. In addition, the IC50 in [5] stood at 370 nM.

With `CC(=O)O[C@H]1[C@H]2O[C@]23[C@@H]2CC[C@@H]4C[C@@H](O)CC[C@]4(C)[C@H]2CC[C@]3(C)[C@H]1c1ccc(=O)oc1` [CINOBUFAGIN], the IC50 in data set [5] worked out at 49 nM.

For `CC(=O)O[C@H]1[C@H]2O[C@]23[C@@H]2CC[C@]4(O)C[C@@H](O)CC[C@]4(C)[C@H]2CC[C@]3(C)[C@H]1c1ccc(=O)oc1` [CINOBUFOTALIN], the Drug metabolism entry is “metabolite_detected” in data set [1]; “metabolite_detected” in the data set on Liver microsome [2]; less than 0.01 pmol/min at Cytochrome P450 2C19; 26.02 pmol/min on Cytochrome P450 3A4; “metabolite_detected” in data set [3]; less than 0.01 pmol/min on Cytochrome P450 2D6. In addition, the Drug metabolism entry in the data set with Liver microsome [4] is listed as “metabolite_detected”; on Cytochrome P450 2B6, less than 0.01 pmol/min; at Cytochrome P450 2E1, less than 0.01 pmol/min; on Cytochrome P450 2C8, less than 0.01 pmol/min; at Cytochrome P450 2C9 it was less than 0.01 pmol/min. The IC50 in data set [5] stood at 8620 nM.
